Assay results from ChEMBL document CHEMBL2021764, “2-Aminothiophenes as building blocks in heterocyclic synthesis: synthesis and antimicrobial evaluation of a new class of pyrido[1,2-a]thieno[3,2-e]pyrimidine, quinoline and pyridin-2-one derivatives” (2012).

Columns and labels:
Assay type in all cases: functional
Saccharomyces cerevisiae = experiment: Antifungal activity against Saccharomyces cerevisiae 156250 at 1 mg/ml after 48 hrs by agar-well diffusion technique; conditions: Saccharomyces cerevisiae, 156250, 48 h; read-out: DIZ
How it was run: (§1)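 Yeast (0.1 ml) was spread on potato dextrose agar, and 4 mm wells were cut with a sterile cork borer. Wells were loaded with test chemical at a final 1 mg ml^-1, then incubated at 25 °C for 48 h. Inhibition zones around the wells were measured, averaged over 3 replicas.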

Bacillus subtilis = experiment: Antibacterial activity against Bacillus subtilis 154921 at 1 mg/ml after 24 hrs by agar-well diffusion technique; conditions: Bacillus subtilis, 154921, 24 h; read-out: DIZ
How it was run: (§2)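 Each bacterial strain (0.1 ml) was spread on nutrient agar, and 4 mm wells were cut with a sterile cork borer. Wells were loaded with test chemical at a final 1 mg ml^-1, then incubated at 37 °C for 24 h. Inhibition zone diameters around the wells were measured, averaged over 3 replicas.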

Pseudomonas aeruginosa = experiment: Antibacterial activity against Pseudomonas aeruginosa 155250A at 1 mg/ml after 24 hrs by agar-well diffusion technique; conditions: read-out: DIZ; how it was run: as §2
Escherichia coli = experiment: Antibacterial activity against Escherichia coli 124300 at 1 mg/ml after 24 hrs by agar-well diffusion technique; conditions: Escherichia coli, 124300, 24 h; read-out: DIZ; how it was run: as §2
Serratia marcescens = experiment: Antibacterial activity against Serratia marcescens 155449 at 1 mg/ml after 24 hrs by agar-well diffusion technique; conditions: Serratia marcescens, 155449, 24 h; read-out: DIZ; how it was run: as §2
Staphylococcus aureus = experiment: Antibacterial activity against Staphylococcus aureus 155554A at 1 mg/ml after 24 hrs by agar-well diffusion technique; conditions: read-out: DIZ; how it was run: as §2
Candida albicans = experiment: Antifungal activity against Candida albicans 155965 at 1 mg/ml after 48 hrs by agar-well diffusion technique; conditions: Candida albicans, 155965, 48 h; read-out: DIZ; how it was run: as §1

SMILES	zone of inhibition at 1000 µg/mL (Saccharomyces cerevisiae)	zone of inhibition at 1000 µg/mL (Bacillus subtilis)	zone of inhibition at 1000 µg/mL (Pseudomonas aeruginosa)	zone of inhibition at 1000 µg/mL (Escherichia coli)	zone of inhibition at 1000 µg/mL (Serratia marcescens)	zone of inhibition at 1000 µg/mL (Staphylococcus aureus)	zone of inhibition at 1000 µg/mL (Candida albicans)
Cc1ccc(-c2c(C#N)c(=N)n3c([nH]c(=O)c4c(-c5ccc(Cl)cc5)csc43)c2C#N)cc1	2 mm	2 mm	6 mm	3.3 mm	4 mm	0 mm	0 mm
COc1ccc(-c2c(C#N)c(=N)n3c([nH]c(=O)c4c(-c5ccccc5)csc43)c2C#N)cc1	0 mm	2 mm	14 mm	3.3 mm	2 mm	0 mm	0 mm
N#Cc1c(-c2ccccc2)csc1NC(=O)c1ccc(-c2ccccc2)[nH]c1=O	1.3 mm	1.6 mm	5.3 mm	3.3 mm	2 mm	0 mm	0 mm
N#CCC(=O)Nc1scc(-c2ccc(Cl)cc2)c1C#N	3 mm	4.6 mm	4 mm	4 mm	1.3 mm	0 mm	0 mm
CN(C)/C=C(\C#N)C(=O)Nc1scc(-c2ccc(Cl)cc2)c1C#N	1.3 mm	1 mm	4 mm	4 mm	7 mm	0 mm	0 mm
CCOC(=O)c1sc(NC(=O)CC#N)c(C#N)c1C	0 mm	7 mm		7 mm			0 mm
COc1ccc(-c2c(C#N)c(=N)n3c([nH]c(=O)c4c(-c5ccc(Cl)cc5)csc43)c2C#N)cc1	0 mm	2 mm	13.1 mm	4 mm	4 mm	0 mm	0 mm
Cc1ccc(-c2c(C#N)c(=N)n3c([nH]c(=O)c4c(-c5ccccc5)csc43)c2C#N)cc1	0.7 mm	2 mm	6 mm	2.6 mm	3.3 mm	0 mm	0 mm
N#Cc1c(-c2ccc(Cl)cc2)c(C#N)c2[nH]c(=O)c3c(-c4ccc(Cl)cc4)csc3n2c1=N	0.7 mm	3.3 mm	7 mm	4 mm	2.6 mm	0 mm	0 mm
N#Cc1c(-c2ccccc2)c(C#N)c2[nH]c(=O)c3c(-c4ccc(Cl)cc4)csc3n2c1=N	4 mm	2 mm	6 mm	4 mm	4 mm	0 mm	0 mm
N#Cc1c(-c2ccc(Cl)cc2)c(C#N)c2[nH]c(=O)c3c(-c4ccccc4)csc3n2c1=N	1.3 mm	1.6 mm		4.6 mm	3.3 mm	0 mm	0 mm
N#Cc1c(-c2ccccc2)csc1NC(=O)c1cc2ccccc2[nH]c1=O	14 mm	11 mm	10 mm	8.6 mm	6 mm	12 mm	16 mm
CN(C)c1ccc(/C=C(\C#N)C(=O)Nc2scc(-c3ccc(Cl)cc3)c2C#N)cc1	0 mm	3.6 mm	6 mm	2 mm	2 mm	0 mm	0 mm
N#CCC(=O)Nc1scc(-c2ccccc2)c1C#N	2.6 mm	2 mm	4 mm	4 mm	2 mm	0 mm	4 mm
N#Cc1c(-c2ccccc2)csc1N	16 mm	14.6 mm	10.6 mm	10.6 mm	11.3 mm	21 mm	18 mm
N#Cc1c(-c2cccs2)c(C#N)c2[nH]c(=O)c3c(-c4ccc(Cl)cc4)csc3n2c1=N	0 mm	2 mm	10.6 mm	4 mm	2.6 mm	0 mm	12 mm
N#Cc1c(-c2ccccc2)csc1NC(=O)c1cn[nH]c1N	2.6 mm	2 mm	6.6 mm	2.6 mm	0.7 mm	0 mm	4 mm
N#Cc1c(-c2ccc([N+](=O)[O-])cc2)c(C#N)c2[nH]c(=O)c3c(-c4ccc(Cl)cc4)csc3n2c1=N	1.3 mm	4 mm	6 mm	5.3 mm	4 mm	0 mm	2.6 mm
N#Cc1cc(C#N)c2[nH]c(=O)c3c(-c4ccc(Cl)cc4)csc3n2c1=N	0 mm	6 mm	8 mm	2 mm	3.3 mm	2.6 mm	0 mm
Cc1cccc(-c2ccc(C(=O)Nc3scc(-c4ccccc4)c3C#N)c(=O)[nH]2)n1	0 mm	0 mm	4 mm	0 mm	0 mm	0 mm	0 mm
N#Cc1c(-c2ccc(Cl)cc2)csc1NC(=O)c1cc2ccccc2[nH]c1=O		10.5 mm	11 mm	8 mm		8 mm	
N#Cc1c(-c2ccc(Cl)cc2)csc1N	7 mm	11 mm	5 mm	4 mm	0 mm	6.6 mm	2.6 mm
N#Cc1c(-c2ccccc2)csc1NC(=O)c1ccc(-c2cccs2)[nH]c1=O	2 mm	2 mm	4 mm	2 mm	2 mm	0 mm	0 mm
N#Cc1c(-c2ccccc2)c(C#N)c2[nH]c(=O)c3c(-c4ccccc4)csc3n2c1=N	2.6 mm	4 mm	4 mm	6.3 mm	4.6 mm	0 mm	2 mm
CN(C)/C=C(\C#N)C(=O)Nc1scc(-c2ccccc2)c1C#N	1.3 mm	1.6 mm	10.8 mm	4 mm	3.3 mm	0 mm	4 mm
N#Cc1cc(C#N)c2[nH]c(=O)c3c(-c4ccccc4)csc3n2c1=N	1.3 mm	2 mm	9 mm	4 mm	6.6 mm	0 mm	2.6 mm
CN(C)c1ccc(/C=C(\C#N)C(=O)Nc2scc(-c3ccccc3)c2C#N)cc1	0 mm	0 mm	4 mm	2 mm	7.3 mm	0 mm	0 mm
N#Cc1c(-c2ccc([N+](=O)[O-])cc2)c(C#N)c2[nH]c(=O)c3c(-c4ccccc4)csc3n2c1=N	0 mm	2 mm		4 mm	4.6 mm	0 mm	0 mm
